Where two headings read alike, the source gives them in different places. One block for each compound: values may come before it.
Tests used:
[1] = system: sites III and IV of CaM bound to the NaV1.2 IQ motif; experiment: Simulation of calcium binding to CaM bound to the NaV1.2 IQ motif
Method in brief: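 Calcium binding to sites III and IV of IQ-bound CaM was simulated by thermodynamic linkage. Inputs were earlier-measured calcium-binding energies of CaM alone (ΔG1 −7.76, ΔG2 −15.92 kcal/mol) and the apo-versus-Ca2+ difference in IQ binding. The simulation used a total free energy of −13.99 kcal/mol and the same cooperativity as free CaM.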

CaM = details: absence of IQ motif; same conditions as this study; cited from earlier work
[2] = system: CaM bound to NaV1.2 IQ motif; details: cited from earlier work
[3] = biological target: rat NaV1.2 IQ motif (residues 1901-1927) in YFP-CFP biosensor; experiment: CaM titrations of NaV1.2IQ YFP-CFP FRET biosensor; format: binding; details: for Kd: read-out: Kd, apo CaM, apo (no CaCl2), pH 7.4, 22 °C, calculated from average ΔG
Method in brief: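 Rat NaV1.2 residues 1901–1927 inserted between YFP and CFP, expressed in BL21(DE3) (IPTG, 40 h, 18 °C), used as clarified lysate. Biosensor at 0.5 nM (apo) to 5 nM (Ca2+). Titrant: paramecium-sequence CaM or its domains.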

NaV1.5 DIII-DIV linker = details: cited from earlier work
NaV1.2IQ biosensor = format: binding, rat; details: for fractional decrease/change in YFP intensity of biosensor, apo: [CaM]:[biosensor] = 10^3:1, biosensor 4 nM, excitation 430 nm, YFP 525 nm
Method in brief: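 Steady-state emission spectra were recorded with 430 nm excitation, showing CFP at 475 nm and YFP at 525 nm. Samples were biosensor alone or with >10^3-fold excess apo or Ca2+-saturated CaM, CaMN or CaMC, in titration buffer at pH 7.4 and 22 °C. Spectra were buffer-subtracted, dilution-corrected and normalized to free-biosensor intensity at 525 nm. Fractional YFP decrease was taken at λmax.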

NaV1.2 IQ motif = system: NaV1.2 IQ motif; design: species or system rat; details: free [CaM] 50–100 nM (estimated)
Method in brief: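 Single-site fractional saturation isotherms of the IQ motif by apo or calcium-saturated CaM were simulated from the single-site binding equation. Input was the free energies measured by biosensor titration.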

rat Nav1.2IQp = details: thermodynamic linkage analysis; cited from earlier work
[4] = system: IQ motifs of NaV1.2, 1.5, and 1.6; details: cited from earlier work
ryanodine receptor RyR1 = details: cited from earlier work
CaV1.2 IQ motif = details: cited from earlier work

total free energy of calcium binding to sites III and IV of CaM bound to NaV1.2 IQ motif ([1]; simulation for illustration, same cooperativity as CaM alone): -13.99 kcal/mol
Compound: [Ca+2] [calcium]
ΔG1 (printed AG1) of calcium binding to CaM alone (CaM): -7.76 kcal/mol
ΔG2 of calcium binding to CaM alone (CaM): -15.92 kcal/mol
calcium equivalents (ions per CaM) required for saturation ([2]; CaM bound to NaV1.2 IQ motif, NMR titration): 4
calcium-binding affinity of sites III and IV (CaMC) in CaM-IQp complex [2]: diminished

Kd [3]: 11.6 nM
calcium-saturated CaMC bound to NaV1.2-IQ ([1]; neuronal intracellular Ca^2+ range centered on 10 03BCM, simulation, Fig. 7B): 50–75%
Compound: C-domain of CaM [CaMC]
affinity of CaMC for NaV1.5 DIII-DIV linker (NaV1.5 DIII-DIV linker): micromolar affinity

ratio of Kd, (Ca^2+)4-CaM over apo CaM (higher, weaker) ([3]; (Ca^2+)4-CaM vs apo CaM): ~ 30 fold
Kd [3]: 3.2 nM
predicted occupancy of IQ motif by (Ca^2+)4-CaM at high calcium ([1]; 10 03BCM free calcium): ~ 68%
predicted occupancy of NaV1.2 IQ motif, (Ca^2+)4-CaM (NaV1.2 IQ motif): 37–54%
predicted occupancy of NaV1.2 IQ motif, apo CaM (NaV1.2 IQ motif): 94–97%
Compound: Calmodulin [CaM]
fractional decrease/change in YFP intensity of biosensor, apo (NaV1.2IQ biosensor): 36%
relative affinity of apo vs calcium-saturated CaM for rat Nav1.2IQp (rat Nav1.2IQp): binds more favorably than calcium-saturated CaM
affinity for apo CaM relative to (Ca^2+)4-CaM, NaV IQ motifs [4]: higher affinity for apo CaM than (Ca^2+)4-CaM
effect on RyR1 (ryanodine receptor RyR1; listed as apo CaM): activated
effect on RyR1 (ryanodine receptor RyR1; listed as calcium-saturated CaM): inhibited
affinity of (Ca^2+)4-CaM relative to apo CaM for CaV1.2 IQ motif (CaV1.2 IQ motif): higher affinity for (Ca^2+)4-CaM than apo CaM

binding to NaV1.2IQ biosensor, in words ([3]; CaMN, apo and 1 mM calcium): negligible binding
Compound: N-domain of CaM [CaMN]
deflection in fluorescence intensity relative to that seen at 50 nM CaMC (NaV1.2IQ biosensor; 50 pM CaMN (so in the source) vs 50 nM CaMC): less than 1%
fractional decrease/change in YFP intensity of biosensor, apo (NaV1.2IQ biosensor): ~ 1%
binding of CaMN to NaV IQ motifs ([4]; NaV1.2, 1.5 and 1.6 IQ motifs): undetectable or very weak binding
